From article PMC3254186 (Frontiers in Pharmacology, 2011)

Assays:
Format in all cases: cell-based
Kir3.1/3.2 (GIRK) = target: T1, Kir3.1/3.2 (GIRK) (Homo sapiens, UniProt P48051+P48549); assay: Tl+ flux assay, mGluR8-activated GIRK in HEK-293 cells; settings: from Tl+ flux IC50 values
T1 sequence (P48549 1-501): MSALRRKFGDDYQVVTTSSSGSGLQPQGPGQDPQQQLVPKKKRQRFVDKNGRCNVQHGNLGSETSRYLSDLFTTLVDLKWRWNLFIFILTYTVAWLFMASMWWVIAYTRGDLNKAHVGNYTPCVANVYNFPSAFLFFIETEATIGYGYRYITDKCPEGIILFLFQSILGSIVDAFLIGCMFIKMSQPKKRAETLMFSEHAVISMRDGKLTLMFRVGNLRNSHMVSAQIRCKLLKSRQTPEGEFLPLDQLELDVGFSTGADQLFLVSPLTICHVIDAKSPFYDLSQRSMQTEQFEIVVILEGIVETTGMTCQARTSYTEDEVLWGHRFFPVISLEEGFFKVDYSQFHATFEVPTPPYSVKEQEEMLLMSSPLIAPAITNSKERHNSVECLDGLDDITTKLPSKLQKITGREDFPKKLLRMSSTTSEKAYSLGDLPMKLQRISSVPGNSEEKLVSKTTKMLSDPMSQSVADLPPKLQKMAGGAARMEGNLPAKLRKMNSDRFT
T1 sequence (P48051 1-423): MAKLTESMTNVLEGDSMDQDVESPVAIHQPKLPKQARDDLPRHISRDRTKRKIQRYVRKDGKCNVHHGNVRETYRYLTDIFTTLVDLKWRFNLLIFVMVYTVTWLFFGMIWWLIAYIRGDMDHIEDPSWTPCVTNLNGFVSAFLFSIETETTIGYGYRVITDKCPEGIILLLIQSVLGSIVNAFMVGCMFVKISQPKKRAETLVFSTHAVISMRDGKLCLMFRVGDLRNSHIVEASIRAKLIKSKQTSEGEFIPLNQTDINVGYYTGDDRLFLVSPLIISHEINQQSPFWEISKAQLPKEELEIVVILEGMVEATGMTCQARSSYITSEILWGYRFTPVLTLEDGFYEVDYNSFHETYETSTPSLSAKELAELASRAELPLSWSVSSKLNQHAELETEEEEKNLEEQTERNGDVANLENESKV
Outline: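 mGluR8/GIRK/HEK monoclonal cells stably expressing Kir3.1/3.2, M4 receptor and rat mGlu8a, loaded with FluoZin-2. Test compound pre-incubated 20 min (1:3 serial dilutions from 10 mM DMSO stock). Tl+ buffer (12 mM Tl2SO4, pH 7.3) added with glutamate at EC80, set daily from an 11-point curve. Imaged at 1 Hz (ex 470, em 540 nm), 20–23°C. Slope taken 5–15 s post-addition, vehicle-corrected. CRC n = 3. Selectivity taken from the Tl+ flux IC50 values for GIRK and Kir1.1-S44D.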

Kir1.1 = target: T2, Kir1.1 (Rattus norvegicus, UniProt P35560); assay: Two-electrode voltage clamp in Xenopus oocytes, Kir1.1
T2 sequence (P35560 1-391): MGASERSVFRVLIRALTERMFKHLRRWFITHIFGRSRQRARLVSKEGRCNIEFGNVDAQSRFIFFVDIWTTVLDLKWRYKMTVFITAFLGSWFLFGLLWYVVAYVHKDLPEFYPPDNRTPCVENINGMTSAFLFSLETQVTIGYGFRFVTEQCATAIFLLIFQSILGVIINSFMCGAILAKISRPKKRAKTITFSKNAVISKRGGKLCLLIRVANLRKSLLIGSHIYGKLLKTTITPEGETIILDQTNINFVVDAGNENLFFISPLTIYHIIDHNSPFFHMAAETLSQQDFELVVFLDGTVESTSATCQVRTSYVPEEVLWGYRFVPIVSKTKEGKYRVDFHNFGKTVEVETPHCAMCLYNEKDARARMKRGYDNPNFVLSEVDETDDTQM
Outline: (§1)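 Stage V–VI Xenopus oocytes were defolliculated with 1 mg/mL collagenase and injected with 0.5–10 ng cRNA. They were kept at 16°C in modified L-15 for 24–72 h. Two-electrode voltage clamp at 20–23°C: held at −75 mV and stepped to −120 mV for 200 ms every 5 s, with current at −120 mV tracked over time. Test compound (50 μM) was perfused, then 2 mM Ba2+. Time constant of inhibition derived.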

Kir2.1 = target: T3, Kir2.1 (Homo sapiens, UniProt P63252); assay: Two-electrode voltage clamp in Xenopus oocytes, Kir2.1
T3 sequence (P63252 1-427): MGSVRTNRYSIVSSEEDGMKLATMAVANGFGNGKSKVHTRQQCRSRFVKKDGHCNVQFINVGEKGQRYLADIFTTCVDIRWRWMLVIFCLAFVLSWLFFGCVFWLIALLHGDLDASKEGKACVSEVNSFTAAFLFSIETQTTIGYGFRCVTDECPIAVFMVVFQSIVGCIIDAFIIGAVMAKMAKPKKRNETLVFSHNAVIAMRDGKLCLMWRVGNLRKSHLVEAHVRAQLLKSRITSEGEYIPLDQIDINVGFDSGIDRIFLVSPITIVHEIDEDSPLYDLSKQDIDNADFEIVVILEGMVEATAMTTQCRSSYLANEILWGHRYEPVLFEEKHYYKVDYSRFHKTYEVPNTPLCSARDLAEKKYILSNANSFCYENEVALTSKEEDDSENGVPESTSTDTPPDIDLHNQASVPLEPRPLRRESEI
Outline: as §1

Kir7.1 = target: T4, Kir7.1 (Homo sapiens, UniProt O60928); assay: Two-electrode voltage clamp in Xenopus oocytes, Kir7.1
T4 sequence (O60928 1-360): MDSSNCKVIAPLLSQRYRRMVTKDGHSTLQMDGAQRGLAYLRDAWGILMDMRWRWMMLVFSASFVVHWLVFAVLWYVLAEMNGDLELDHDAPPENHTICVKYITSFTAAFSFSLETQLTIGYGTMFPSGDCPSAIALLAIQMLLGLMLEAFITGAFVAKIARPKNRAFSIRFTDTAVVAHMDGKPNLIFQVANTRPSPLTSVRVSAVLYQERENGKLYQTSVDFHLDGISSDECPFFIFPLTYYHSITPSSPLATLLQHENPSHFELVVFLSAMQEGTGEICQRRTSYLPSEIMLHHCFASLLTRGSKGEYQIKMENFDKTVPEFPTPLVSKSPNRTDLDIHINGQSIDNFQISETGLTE
Outline: as §1

Cc1ccc(OCC(O)Cn2c(=N)n(Cc3ccccc3)c3ccccc32)cc1 (stereo not shown) [Compound 1, 1-(3-benzyl-2-imino-2,3-dihydro-1H-benzo[d]imidazol-1-yl)-3-(p-tolyloxy)propan-2-ol]
selectivity for GIRK over Kir1.1 (Kir3.1/3.2 (GIRK)): 10 fold | time constant of Kir1.1 inhibition (Kir1.1; TEVC oocytes, 50 μM, n = 8): 95 ± 15 s | inhibition at 50 µM (Kir1.1; read-out: inhibition of Kir1.1): 4.3 ± 1.7% | time constant (τ) of Kir2.1 inhibition (Kir2.1; TEVC oocytes, 50 μM, n = 4): 735 ± 85 s | inhibition at 50 µM (Kir2.1; read-out: inhibition of Kir2.1): 30.2 ± 9.4% | time constant of Kir7.1 inhibition (Kir7.1; TEVC oocytes, 50 μM, n = 8): 38 ± 6 s | inhibition at 50 µM (Kir7.1; read-out: inhibition of Kir7.1): 66 ± 6%
